The source of these data is PubChem BioAssay.

Each structure is given as a SMILES string. Unmarked numbers belong to inactive results. Inconclusive results are not listed. Calls of active or inactive are those of the source.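 How the source made its calls, unless noted: active means viability increase at or above a cutoff of the median across tested compounds plus 3 SD (cut at about 8.5% in these data, passing the limit was not always enough); inconclusive means some gains above the cutoff, reason not given; inactive means the rest.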

The nature of test [1]: OD615 S. cerevisiae growth inhibition, permissive medium, pilot counter-assay, permissive growth control for S. cerevisiae lifespan shortening project (AID 705;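 active means growth inhibition above 25% in both replicates, a cutoff set 3 SD above the mean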). The settings on record: OD615, 24 h, at 10 µM, hits give high values. In a few lines: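 System: S. cerevisiae with engineered DeaD lifespan system. Medium: SC raffinose/galactose permissive medium. Doses: single compound dose of 10 µM, 0.25% DMSO final. Schedule: 24 h exposure, 30 °C. Measured by: OD615 turbidity read. Read-out: growth inhibition.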

Test [2] can be described thus: Restrictive medium S. cerevisiae growth inhibition, OD615, pilot screen of yeast lifespan reduction project, restrictive growth control (AID 706;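 active means growth inhibition above a set limit, 3 SD over mean compound inhibition, in both replicates, cut at about 43% in these data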;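 further: modified DeaD lifespan yeast strain shifted to restrictive glucose medium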). The note with it: OD615, 48 h, at 10 µM, hits give high values. The method, boiled down:
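Assay system – genetically modified Saccharomyces cerevisiae, DeaD replicative lifespan assay strain · Medium – CSMM-D glucose medium · Doses – 10 µM compound, 0.25% DMSO · Times – 4 h pre-incubation, 48 h exposure at 30 °C · Signal – optical density at 615 nm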

Test [3] is described as follows: viability gain of MRP-1-high H69AR cells under doxorubicin, pilot screen, MRP-1 activator project, CellTiter-Glo, duplicate (AID 807).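 Further: compound pretreatment 18-22 h then 72 h combined with doxorubicin; 0% = doxorubicin alone and 100% = vehicle without doxorubicin.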 The settings on record: H69AR viability with doxorubicin, CellTiter-Glo luminescence; at 10 µM; hits give high values.
Test [4] in a line: growth suppression of beta-catenin knockout HCT116, pilot screen, human colon tumor cells (AID 823;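 active means cell viability at or below a set limit in both duplicate runs, the limit being the all-compound median minus 4 SD, cut at about 23% in these data, passing the limit was not always enough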;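 further: 0% = wells killed by 20 µM Hyamine and 100% = untreated DMSO cell wells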). The note with it: CellTiter-Glo, 60 h, at 10 µM, hits give low values. In general terms: Cellular ATP, detected with luciferase, serves as a proxy for viable cell number.
The nature of test [5]: growth suppression of PTEN-deleted HCT116, pilot screen, cell-based, HCT116 clonal line, CellTiter-Glo (AID 824;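 active means viability at or below 27.92% in each of two runs, the all-compound median minus 4 SD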;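 further: 0% = 20 µM Hyamine control and 100% = vehicle cell control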). The note with it: 60 h, at 10 µM, hits give low values.
Test [6] in a line: inhibitors of the yeast RAM network, pilot screen, dse1pr::URA3 reporter, 5-FOA selection (AID 869;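 active means inhibition over a set limit, the all-compound mean plus 3 SD, in both replicate runs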;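 further: 0% = DMSO wells with no growth and 100% = 10 µM 1-NA-PP1 with full growth; RAM network block rescues cells from 5-FOA so hits raise OD615 growth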). The settings on record: S. cerevisiae dse1pr::URA3 5-FOA growth, OD615, 2 d; at 10 µM; hits give high values; strain carries analog-sensitive mutant Cbk1 kinase.
The nature of test [7]: RAM signaling pathway blockade in yeast – S. cerevisiae, Pdr1DBD-CYC8 efflux-inhibited sensitized strain, primary screen (AID 1298;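 active means RAM network inhibition above 8.4% in each of two replicates, 3 SD over the compound average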;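 further: 0% = DMSO untreated cells without growth and 100% = 10 µM 1-NA-PP1 full growth; higher means more yeast growth rescued from 5-FOA killing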). The note with it: S. cerevisiae cbk1-as DSE1-URA3 strain, 5-FOA growth OD615, 2 d; at 50 µM; hits give high values.

A word on the viability: it is a read-out of living cells in per cent, often relative to untreated cells. As a reminder, the inhibition is the drop in the measured response relative to a control, in per cent. On to `Cc1oc(-c2cccc(Cl)c2)nc1CN1CCCC(C(=O)NC(C)c2ccc3c(c2)OCCO3)C1` (stereo not given), for which the growth inhibition in test [1] was -7.17%; in test [2] it was -16.3%. Further, the viability increase in test [3] was -4.74%. In addition, the results for the viability in test [4] and in test [5] were 33.7% and 37.5%, respectively. Also, in test [6], the inhibition was 2.46%. Further, in test [7], the RAM network inhibition is 5.6%.
Turning to `Cc1noc(NS(=O)(=O)c2ccc(NC(=O)COc3ccc(Cl)cc3Cl)cc2)c1C`, the growth inhibition in test [1] is -2.93%; in test [2], 10.8%. The viability increase in test [3] is -0.49%. In addition, the viability in test [4] is 100%; in test [5] it was 98.6%. Moreover, the inhibition in test [6] was 2.39%. The RAM network inhibition in test [7] was 7.51%.
Take `CCOc1ccc2[nH]c(C)c(CN3CCOCC3)c(=O)c2c1`: the growth inhibition in test [1] was 0.82%; in test [2], -5.17%. The viability increase in test [3] was -1.13%. Moreover, the viability in test [4] is 96.5%; in test [5] it was 99%. In addition, the inhibition in test [6] was 1.96%. The RAM network inhibition in test [7] was 2.56%.
For `CC12CN3CC(C)(CN(C1)C3c1ccc(Br)cc1)C2=O` (stereo not given), the figures for the growth inhibition in test [1] and in test [2] were -1.9% and 3.54%, respectively. Further, in test [3], the viability increase is -2.12%. For the same compound, the viability is 95.2% in test [4] and 96.9% in test [5]. The inhibition in test [6] was 0.265%. The RAM network inhibition in test [7] was 0.82%.
`COc1ccc(C/C(N)=N/n2cnnc2)cc1`: the growth inhibition in test [1] is 2.64%; in test [2], -3.72%. Further, the viability increase in test [3] is 0.39%. The viability is 100% in test [4] and 106% in test [5]. Further, the inhibition in test [6] was 0.64%. The RAM network inhibition in test [7] was 3.02%.
Take `Cc1cc(C)n2nc(S(=O)(=O)NC3CCCCC3)nc2n1`: the growth inhibition in test [1] was -7.41%; in test [2] it was -7.9%. The viability increase in test [3] was -0.66%. The viability was 103% in test [4] and 98.5% in test [5]. In addition, the inhibition in test [6] was 1.06%. In addition, the RAM network inhibition in test [7] was -0.89%.
Turning to `COCc1nc(-c2ccc(-c3ccc(OC)cc3)nc2OC)no1`, the growth inhibition was 11.9% in test [1] and 3.28% in test [2]. The viability increase in test [3] is -0.98%. Further, the values for the viability in test [4] and in test [5] were 71% and 72.2%, respectively. In addition, in test [6], the inhibition was 1%. In test [7], the RAM network inhibition was 2.1%.
Turning to `COc1ccc(C2C(C(=O)NCc3ccccn3)c3cc(OC)c(OC)cc3C(=O)N2C)cc1` (stereo not given), the growth inhibition is -3.48% in test [1] and 1.16% in test [2]. Moreover, the viability increase in test [3] was -4.5%. For the same compound, the viability in test [4] was 98%; in test [5] it was 95.9%. Further, the inhibition in test [6] is -0.135%. The RAM network inhibition in test [7] was 5.92%.
For the compound `CCOC(=O)C1Cc2ccccc2C(=O)O1` (stereo not given), the growth inhibition is -4.84% in test [1] and -2.44% in test [2]. For the same compound, the viability increase in test [3] was -0.24%. Also, the viability in test [4] was 96.4%; in test [5], 100%. Also, the inhibition in test [6] is 0.47%. In addition, in test [7], the RAM network inhibition was 5.42%.
With `CC(=O)NCCc1nc2ccccc2n1Cc1ccccc1`, the results for the growth inhibition in test [1] and in test [2] were 1.21% and -2.44%, respectively. Further, the viability increase in test [3] is -2%. Besides, the results for the viability in test [4] and in test [5] were 106% and 98.8%, respectively. Further, the inhibition in test [6] is 1.33%. Moreover, the RAM network inhibition in test [7] was 3.58%.
Take `CCC1(C(=O)O)NC(c2cccc(OC)c2O)C2C(=O)N(c3ccccc3)C(=O)C21` (stereo not given): the growth inhibition in test [1] was -6.47%; in test [2], 1.83%. Moreover, the viability increase in test [3] was -2.33%. For the same compound, the viability in test [4] is 102%; in test [5], 93.8%. Also, in test [6], the inhibition was 3.62%. The RAM network inhibition in test [7] was 1.14%.
With `Cc1nn(C)c(C)c1N=Cc1c(O)ccc2ccccc12`, the values for the growth inhibition in test [1] and in test [2] were -25.2% and -28.4%, respectively. Moreover, the viability increase in test [3] is -1.72%. For the same compound, the viability in test [4] was 105%; in test [5] it was 92.1%. For the same compound, in test [6], the inhibition was -0.015%. For the same compound, in test [7], the RAM network inhibition was -0.32%.
`CCOc1ccccc1Nc1ncnc2c1cnn2-c1ccccc1`: the growth inhibition in test [1] was -6.82%; in test [2], -5.11%. Besides, the viability increase in test [3] is 3.06%. Besides, the viability in test [4] is 93.6%; in test [5] it was 91.1%. The inhibition in test [6] is 2.2%. The RAM network inhibition in test [7] is 5.59%.
In the case of `CCOc1ccccc1C1C(C(N)=O)=C(C)Nc2nc(CCCO)nn21` (stereo not given), the growth inhibition is -13.8% in test [1] and 2.83% in test [2]. In addition, the viability increase in test [3] is -1.39%. Also, the viability in test [4] was 100%; in test [5], 102%. Besides, the inhibition in test [6] is 2.46%. Besides, the RAM network inhibition in test [7] was -1.1%.
As for `Cc1cc(/C=N/n2cnnc2)c(C)n1-c1ccc(OCc2ccc(F)cc2)cc1`, the values for the growth inhibition in test [1] and in test [2] were -2.2% and 32.3%, respectively. In addition, in test [3], the viability increase was -5.79%. Moreover, the values for the viability in test [4] and in test [5] were 10.2% (active) and 11.8% (active), respectively. The inhibition in test [6] is 1.71%. Moreover, the RAM network inhibition in test [7] was 8.48%.
